Experimental data as given in article PMC11550832 (Nature Communications, 2024).

Tests used:
Particle size by DLS = type: physicochemical; conditions: aqueous solution, 200 μM
Zeta potential by DLS = type: physicochemical; conditions: 200 μM, mean n = 3
[1] = Critical aggregation concentration; type: physicochemical; conditions: pyrene probe, I1 (373 nm)/I3 (384 nm), 0.01-50 μM, 37 °C for 2 h, fluorescence
Procedure, shortened: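 Pyrene fluorescence was excited at 335 nm and emission recorded. The I1 (373 nm)/I3 (384 nm) intensity ratio was used to derive the critical aggregation concentration.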

[2] = TEM morphology of nanoparticles; type: physicochemical; conditions: 50 μM, uranyl acetate stain
Procedure, shortened: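 A 50 μM nanoparticle solution was dried on holey-carbon copper grids and stained with 2% uranyl acetate for 3 min. Grids were imaged by TEM at 120 kV.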

[3] = target: T1, human PD-L1 recombinant protein (Homo sapiens, UniProt Q9NZQ7); experiment: PD-L1-induced fibrillar transformation in aqueous solution; type: biochemical; conditions: 24 h incubation
Procedure, shortened: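 Recombinant human PD-L1 was added to 50 μM nanoparticle solution at molar ratios of 1:100, 1:500, 1:1000, 1:2000 and 1:5000. Mixtures were incubated 0.5 h, 4 h and 24 h, then prepared for TEM to view morphology change.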

[4] = target: T1, human PD-L1 recombinant protein; experiment: CD and FTIR spectroscopy of β-sheet formation; type: biochemical; conditions: human PD-L1, 24 h, 50 μM, ratio 1000:1
Procedure, shortened: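 Nanoparticles were incubated with or without recombinant human PD-L1. β-sheet formation was then detected by CD spectroscopy, with FTIR alongside.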

SKBR-3 cells [5] = experiment: Cellular distribution of peptide nanoparticles; type: cell-based, human; conditions: SKBR-3, 50 μM, 4 h
4T1 cells [6] = experiment: Cellular distribution of peptide nanoparticles; type: cell-based, mouse; conditions: 4T1, 50 μM, 4 h
4T1 cells [7] = experiment: Intracellular distribution of internalized TPM2 and TPM3; type: cell-based, mouse; conditions: 50 μM, 4, 24 and 48 h, LysoTracker, CLSM
PD-L1 on SKBR-3 cells = PD-L1 on SKBR-3 cells (Homo sapiens, UniProt Q9NZQ7); experiment: Surface PD-L1 level after treatment; type: cell-based; conditions: SKBR-3, nanoparticles 50 μM or antibody 68 nM, 4 h, flow cytometry
Procedure, shortened: (§1)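 Cells were washed and moved to medium without FBS or penicillin/streptomycin. They were treated 4 h at 37 °C, 5% CO₂ with nanoparticles (50 μM) or anti-PD-L1 antibody (68 nM). Surface PD-L1 was stained 15 min at 4 °C with BV421 antibody (1:200), anti-human for SKBR-3 and anti-mouse for 4T1. Cells were PBS-washed three times and analysed by flow cytometry.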

PD-L1 on 4T1 cells = PD-L1 on 4T1 cells (Mus musculus, UniProt Q9EP73); experiment: Surface PD-L1 level after treatment; type: cell-based; conditions: 4T1, nanoparticles 50 μM or antibody 68 nM, 4 h, flow cytometry
Procedure, shortened: as §1

[8] = target: PD-L1 on the membrane of SKBR-3 cells (Homo sapiens, UniProt Q9NZQ7); experiment: Co-location of nanoparticles and PD-L1 on cell membrane; type: cell-based; conditions: SKBR-3, 4 h, FITC immunofluorescence
Procedure, shortened: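 PD-L1 on cells was immunostained with a FITC-labelled goat anti-mouse secondary (1:1000, 1 h, room temperature) after PBS washes. Nuclei were stained with DAPI and cells imaged by confocal microscopy. Co-localization with the nanoparticle signal was quantified computationally.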

HFF cells = experiment: Cytotoxicity, CCK-8; type: cell-based, human; conditions: CCK-8, 24 h, 1, 10, 50, 100 and 200 μM, n = 5
Procedure, shortened: (§2)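 Cells at 8 × 10³ per well were exposed to 1, 10, 50, 100 and 200 μM nanoparticles in DMEM, RPMI-1640 or McCoy's 5A complete medium for 24 h. CCK-8 was added for a further 2 h and OD450 read. Viability (%) = [(treated − blank)/(control − blank)] × 100.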

SKBR-3 cells [9] = experiment: Cytotoxicity, CCK-8; type: cell-based, human; conditions: SKBR-3, CCK-8, 24 h, 1-200 μM; TPM1 finding at 100 μM or 200 μM
Procedure, shortened: as §2

4T1 cells [10] = experiment: Cytotoxicity, CCK-8; type: cell-based, mouse; conditions: 4T1, CCK-8, 24 h, 1-200 μM; TPM1 finding at 100 μM or 200 μM
Procedure, shortened: as §2

LLC cells = experiment: Cytotoxicity, CCK-8; type: cell-based, mouse; conditions: CCK-8, 24 h, 1-200 μM, TPM1 finding at 100 μM or 200 μM
Procedure, shortened: as §2

[11] = system: 4T1 cells co-cultured with activated CD8+ T cells; experiment: Killing effect of activated CD8+ T cells on treated 4T1 cells; type: cell-based, mouse; conditions: co-culture of 4T1 and activated CD8+ T cells
Procedure, shortened: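 Splenic mouse CD8⁺ T cells were expanded with IL-2 and activated with anti-CD3/CD28 beads. 4T1 cells were pretreated 4 h with test compound or anti-PD-L1 antibody (68 nM), washed, then co-cultured with T cells (1:10) for 24 h. T cells alone on 4T1 served as control. Read-outs: CCK-8 viability (6 × 10³ cells/well) or calcein-AM staining, 20 min (2 × 10⁴ cells/well).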

mice bearing 4T1 tumour = experiment: Bio-distribution, ex vivo fluorescence imaging; type: in vivo, mouse; conditions: single i.v. 13 mg/kg, 4T1 tumour mice, post-injection
Procedure, shortened: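 Female Balb/c mice (6–8 weeks) carrying subcutaneous 4T1 tumours (1 × 10⁶ cells, right flank) got a single tail-vein dose of 13 mg/kg nanoparticle. n = 3 per group per time point. Tumour, heart, liver, spleen, lung, kidney, intestine and muscle were harvested at 2, 4, 6, 8, 10, 24, 48, 72 and 168 h post-injection and imaged ex vivo by fluorescence.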

[12] = system: mice bearing 4T1 breast cancer; experiment: In vivo inflammatory effect, serum TNF, IL-6, IL-1β ELISA; set-up: species or system mouse; conditions: 21 days after a single dose, 4T1 tumour mice, n = 5
Procedure, shortened: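 Serum was taken from 4T1 tumour-bearing mice (n = 5 per group) 21 days after a single dose. Arms: PBS 200 μL i.v., nanoparticles 13 mg/kg via tail vein, anti-PD-L1 antibody 5 mg/kg. TNF, IL-6 and IL-1β were measured by ELISA.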

PD-L1 in SKBR-3 cells = experiment: Upregulation of PD-L1 induced by IFN-γ; type: cell-based, human; conditions: SKBR-3, 100 ng/mL, 24 h
Procedure, shortened: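 Recombinant human IFN-γ (100 ng/mL) added to complete medium of SKBR-3 cells for 24 h. Western blot: cells PBS-washed three times, lysed on ice in RIPA buffer with 1% protease inhibitor, spun 13523 × g, 3 min, 4 °C; band density quantified. Flow cytometry: PBS-washed cells stained with BV421-labelled human anti-PD-L1 (1:200), 15 min, 4 °C, washed thrice.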

PD-L1 in 4T1 cells = experiment: Upregulation of PD-L1 induced by IFN-γ; type: cell-based, mouse; conditions: 4T1, 100 ng/mL, 24 h
Procedure, shortened: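 4T1 cells received mouse IFN-γ (100 ng/mL) in complete medium for 24 h. Western blot: cells PBS-washed three times, lysed on ice in RIPA buffer with 1% protease inhibitor, spun 13523 × g, 3 min, 4 °C; band density quantified. Flow cytometry: PBS-washed cells stained with BV421-labelled mouse anti-PD-L1 (1:200), 15 min, 4 °C, washed thrice.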

T1 sequence (Q9NZQ7 19-239 limits assumed): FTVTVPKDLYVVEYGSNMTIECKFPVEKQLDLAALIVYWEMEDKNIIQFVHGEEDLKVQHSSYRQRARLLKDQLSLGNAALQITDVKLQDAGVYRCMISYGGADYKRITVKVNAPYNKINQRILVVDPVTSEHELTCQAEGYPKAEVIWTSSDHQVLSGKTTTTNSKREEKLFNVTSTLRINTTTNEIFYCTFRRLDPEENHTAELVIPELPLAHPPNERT
Sequence of PD-L1 on the membrane of SKBR-3 cells (Q9NZQ7 19-290): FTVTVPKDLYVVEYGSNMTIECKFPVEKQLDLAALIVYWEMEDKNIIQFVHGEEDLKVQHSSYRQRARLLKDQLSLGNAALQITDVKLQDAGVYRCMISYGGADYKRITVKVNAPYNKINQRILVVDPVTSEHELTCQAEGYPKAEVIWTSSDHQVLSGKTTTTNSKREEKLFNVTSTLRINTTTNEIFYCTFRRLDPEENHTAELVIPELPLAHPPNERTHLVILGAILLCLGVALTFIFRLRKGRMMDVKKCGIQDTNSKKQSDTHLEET
Sequence of PD-L1 on SKBR-3 cells (Q9NZQ7 19-290): as above
Sequence of PD-L1 on 4T1 cells (Q9EP73 19-290): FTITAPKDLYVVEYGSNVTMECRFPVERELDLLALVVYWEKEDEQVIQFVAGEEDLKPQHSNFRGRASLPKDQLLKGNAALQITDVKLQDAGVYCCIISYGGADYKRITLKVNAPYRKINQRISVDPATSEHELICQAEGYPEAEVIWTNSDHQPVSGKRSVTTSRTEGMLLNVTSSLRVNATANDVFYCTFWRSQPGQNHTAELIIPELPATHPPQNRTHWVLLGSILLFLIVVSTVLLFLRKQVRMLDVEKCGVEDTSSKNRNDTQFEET

Ac-K(Ce6)-GGAAK-SGQYASYHCWCWRDPGRSGGSK [TPM2]
diameter of nanoparticles (DLS) (Particle size by DLS): ~ 19 nm
zeta potential of initial nanoparticles (Zeta potential by DLS): +19.6 mV
critical aggregation concentration (CAC) [1]: 9.8 µM
morphology of nanoparticles (TEM) [2]: spherical structure
morphology after incubation with PD-L1 proteins (TEM) [3]: no noticeable change in morphology
CD signals after incubation with PD-L1 protein [4]: No such change
location of Ce6 red fluorescence signals (CLSM) (SKBR-3 cells [5]): inside cells rather than on the cell membranes
location of Ce6 red fluorescence signals (CLSM) (4T1 cells [6]): inside cells rather than on the cell membranes
fate of internalized nanoparticles (4T1 cells [7]): predominately degraded in lysosomes
change in PD-L1 expression levels before and after incubation (PD-L1 on SKBR-3 cells): no significant changes
change in PD-L1 expression levels before and after incubation (PD-L1 on 4T1 cells): no significant changes
co-localization with PD-L1 on cell membrane [8]: No apparent co-localization
cytotoxicity (HFF cells): no apparent cytotoxicity
cytotoxicity (SKBR-3 cells [9]): No cytotoxicity
cytotoxicity (4T1 cells [10]): No cytotoxicity
cytotoxicity (LLC cells): No cytotoxicity
effect on T cell activity [11]: no effect
time of peak fluorescence intensity in the tumour (mice bearing 4T1 tumour; ex vivo imaging): 24 h
fluorescent signals in the tumour remained until (mice bearing 4T1 tumour): 48 h
serum TNF, IL-6 and IL-1β versus PBS and other groups [12]: no significant difference

B1: IFN-γ: human or mouse IFN-γ (PeproTech), 100 ng/mL, used to upregulate PD-L1 expression (protein, UniProt P01579 24-161, looked up)
Interferon gamma: QDPYVKEAENLKKYFNAGHSDVADNGTLFLGILKNWKEESDRKIMQSQIVSFYFKLFKNFKDDQSIQKSVETIKEDMNVKFFNSNKKKRDDFEKLTNYSVTDLNVQRKAIHELIQVMAELSPAAKTGKRKRSQMLFRG
PD-L1 expression after IFN-γ treatment (PD-L1 in SKBR-3 cells): increased PD-L1 expression
PD-L1 expression after IFN-γ treatment (PD-L1 in 4T1 cells): increased PD-L1 expression
